Measured values published in ChEMBL document CHEMBL4513216, “Probing the Open Global Health Chemical Diversity Library for Multistage-Active Starting Points for Next-Generation Antimalarials” (ACS Infect Dis, 2020).

Test: Toxicity liver stage against HepG2, at 10uM
Format: cell-based
Parameters: test concentration 10 uM, cell line HepG2-A16-CD81EGFP
Conditions: human, HepG2-A16-CD81EGFP cells; read-out: INHIBITION
In short: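 Uninfected HepG2-A16-CD81EGFP cells, 3 × 10^3 per well, 1536-well, plated on prespotted compound at 10 μM final, parasite-free screening media added to match infected plates; puromycin 10 μM positive, DMSO 0.5% negative; run in parallel with 48 h PbLuc assay at 37 °C, 5% CO2; viability by CellTiter-Glo luminescence, normalized to controls.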

SMILES | cytotoxicity at 10 µM [%]
O=C1N(Cc2ccccn2)C[C@H]2CN(S(=O)(=O)c3ccccc3)CCN12 | 4.97
CN1CCC(N2CCOC[C@H](OCC(=O)N(C)C)C2)CC1 | 1.44
O=S1(=O)N(c2ccccc2)C[C@@H](O)[C@]12CCNC2 | 2.63
CC(=O)N1CC(C(=O)Nc2cccc(OC(F)F)c2)C1 | 1.22
CN(C)C(=O)CNC(=O)c1ccc2ccc(N(C)CC3CC3)n2c1 | 1.11
COCC(=O)NCC1Cn2nnc(-c3ccoc3)c2CO1 (stereo unspecified) | 17
CCN1CC2(CC1=O)CN(C(C)=O)CCN(S(C)(=O)=O)C2 (stereo unspecified) | 0.38
Cc1cnc(N2CCC3(CCC(C(=O)NC(C)C)OC3)CC2)nc1 (stereo unspecified) | 0.903
O=C(C1CCCO1)N1CCC2(CC1)CNCCO2 (stereo unspecified) | -7.06
O=C1CCCN1Cc1ncn2c1CN(C(=O)C1CC=CC1)CCC2 | 6.4
Cc1nccc([C@@H]2C[C@@H]3CCN(S(=O)(=O)N(C)C)C[C@H]3O2)n1 | -3.38
CNC(=O)[C@@]12CCC3(CCN(C(=O)C(C)C)CC3)[C@@H]1CN(S(C)(=O)=O)C2 | 3.89
CNC(=O)N1CCN(C(=O)N(C)C)CC2(CC(=O)N(C)C2)C1 (stereo unspecified) | 4.9
CNc1nc2c(s1)C(c1cccc(Cl)c1Cl)CC(=O)N2 (stereo unspecified) | 5.97
CCOC(=O)N1CCN(C(=O)CCn2ccc3c(OC)cccc32)CC1 | 9.69
Cc1c(Br)c(C(F)F)nn1C(C)C(=O)O (stereo unspecified) | 4.51
COC(=O)c1cc(C2CC2)nc2c(C#N)cnn12 | 14
Cc1nc(CCC(N)=O)cc(C2CCCN2S(C)(=O)=O)n1 (stereo unspecified) | -5.32
CC(C)(C)Nc1c(C2CCN(C(=O)C3CC3)CC2)nc2ccccn12 | 4.58
CC(=O)NCC(=O)N1CCCC1c1ccc(CN2CCOCC2)cn1 (stereo unspecified) | -2.3
CC(C)(C)OC(=O)N1CCn2c(nnc2C2CCCNC2)C1 (stereo unspecified) | -1.58
Cc1cc(N2CCCC(c3n[nH]c4ncccc34)C2)ncn1 (stereo unspecified) | -3.22
O=S(=O)(c1ccccc1F)N1CCCCC1c1cc[nH]n1 (stereo unspecified) | 1.22

SMILES | cytotoxicity at 10 µM [%]
CNc1ccc(CC2CCCN(C(=O)c3scnc3C)C2)nn1 (stereo unspecified) | -10.4
O=C(CC1CCCC1)N1CCCC1c1nc(O)cc(-c2ccccn2)n1 (stereo unspecified) | -3.73
CN(C)C(=O)c1cc(-c2ccc(S(C)(=O)=O)cc2)c2cnn(C)c2n1 | 3.63
COc1ccc(C(=O)Nc2nncs2)cn1 | -11.9
Cc1ccc(S(=O)(=O)N(C)Cc2cnccn2)cc1N(C)C | 12
CC(C)CC(NC(=O)CSCC(N)=O)c1cccs1 (stereo unspecified) | -0.431
CNC(=O)CNC(=O)NCc1cc2c(s1)CCC(C)(C)C2 | 4.08
O=C(NCc1ccc(OCC2CC2)nc1)C1COc2ccccc2O1 (stereo unspecified) | 0.0616
O=C(NCCSC1CCCC1)c1c(F)cccc1F | 8.74
O=C(CN1CCOC(Cn2cccn2)C1)NC1CCN(C2CC2)CC1 (stereo unspecified) | 1.1
Cc1ccc(-c2nc(CCNC(=O)C3CC(=O)N(C)C3)cs2)cc1 (stereo unspecified) | -5.54
Cc1nnc(C2Cc3ccccc3CN2Cc2ncc(Cl)n2C)o1 (stereo unspecified) | 8.72
CCCC(C(=O)NCCc1nc(C)cs1)N(C)C (stereo unspecified) | -4.17
O=C(Nc1cccc(C(F)F)c1)N[C@@H]1C=C[C@H](CO)C1 | -4.81
Cc1nc(CNCC(O)COc2ccc3c(c2)OCO3)cs1 (stereo unspecified) | 4
CN(C)C(CNC(=O)c1nc(N2CCCC2)ncc1Cl)c1ccco1 (stereo unspecified) | 5.92
Cc1cc(NCC2(O)CCOCC2)c2ccccc2n1 | -13.3
CCC(CC)NC(=O)CN1CCSCC1 | -8.98
CC(C)(C)NC(=O)CNC(=O)Nc1cc(-c2ccccc2)ns1 | 16.6
Cc1ccc(F)c(C(=O)Nc2cccc(CCN3CCCC3)c2)c1 | 0.0833
Cn1cc(CNCCc2cccnc2)c(-c2cccnc2)n1 | 9.37
Cc1cc(S(=O)(=O)N(CCO)C2CC2)ccc1F | 0.866
CSCC(C)(O)CNc1ncccc1C(F)(F)F (stereo unspecified) | 13.7

SMILES | cytotoxicity at 10 µM [%]
CC1CN(Cc2ccccc2)CCCN1CCS(C)(=O)=O (stereo unspecified) | -1.4
CC(=O)NCC1CCN(C(=O)c2c(C)[nH]c3ccc(Cl)cc23)CC1 | 8.11
C=C(C)CN(Cc1cccc(O)c1)C1CCC(O)CC1 (stereo unspecified) | 17.3
CC(c1nc(C(C)(C)C)no1)N1CCN(CC(=O)N2CCOCC2)CC1 (stereo unspecified) | -2.67
CN1C(=O)CC(c2cnn(C)c2)C12CCN(C(=O)c1cccn1C)CC2 (stereo unspecified) | -74
O=C(C1CC=CC1)N1CCC2(CC1)CN(Cc1ccccn1)CCO2 | -10.1
CC(C)[C@@H]1CN(c2ccc(C(F)(F)F)cn2)C[C@H]1NS(C)(=O)=O | 8.46
Cc1cnccc1N1CCCN(C(=O)CCc2n[nH]c(C)c2C)CC1 | -3.79
CSCCc1nc(-c2ccc3c(c2)OCO3)n(C)n1 | 1.6
CC(=O)N[C@@H]1CN(C(=O)c2ccoc2)C[C@H]1c1ccc(C)cc1 | 16.2
O=C(CN1CCN(c2ncnc3c2CCNCC3)CC1)N1CCCCC1 | 6.63
c1ccc(Cc2noc(-c3ccc(NCC4CCCCO4)nc3)n2)cc1 (stereo unspecified) | 3
Cc1nc(CC(=O)N2CCCC(N(C)Cc3ccccc3)C2)cs1 (stereo unspecified) | 9.38
CN1CCCN(c2nc(C3CCCC3)nc3c2cnn3C)CC1 | -3.9
CC(C)C(=O)NCC(=O)NCC1CCN(c2cnn(C)c(=O)c2)CC1 | 3.47
Cn1cc(-c2ccnc(NCC3CCCCO3)n2)cn1 (stereo unspecified) | -131
O=C(O)c1cnc(N2CCC(c3nccn3CC3CC3)CC2)c(Cl)c1 | -9.98
COc1ccc(Cl)cc1-n1c(COC(C)C)n[nH]c1=O | -7.5
COc1ccc2c(c1)C(C(=O)NCCCN1CCN(C)CC1)CC(=O)N2 (stereo unspecified) | 11.2
CN(C)C[C@H]1C[C@@H](CO)CN(C(=O)c2cc(=O)[nH]c3cc(F)ccc23)C1 | -4.16
O=C(c1cc[nH]n1)N1CCc2ncnc(N3CCSCC3)c2CC1 | -3.67
CCN1CCCC(C)(C(=O)NCCCc2nc(C)cs2)C1 (stereo unspecified) | 1.54
Cc1cc(C(=O)N2CCCC(C(=O)c3nccn3C)C2)c(=O)[nH]c1C (stereo unspecified) | 3.15

SMILES | cytotoxicity at 10 µM [%]
CCn1c(CN(C)C)nnc1C1CCN(Cc2cccc(C#N)c2)CC1 | 6.5
CO[C@H]1CN(C(C)C)C[C@@H]1NC(=O)c1cc(-c2ccccc2O)n[nH]1 | -0.247
CC(C)C(NC(N)=O)C(=O)N1CCN(c2ccccc2Cl)C(=O)C1 (stereo unspecified) | -1.56
Cc1cccc(C(C(=O)N(C)Cc2ccon2)N(C)C)c1 (stereo unspecified) | 5.4
CN(c1ncccc1CNC(=O)c1cscn1)C1CCCCC1 | 1.86
CCc1nnsc1C(=O)N1CCCC(COc2ccc(F)cc2)C1 (stereo unspecified) | -155
COCC(=O)N1Cc2cnc(Cc3ccc(OC)cc3)nc2C1 | -15.8
CCCc1nc(N2Cc3cnn(Cc4ccc(F)cc4)c3C2)no1 | 17.3
Cn1c(=O)c2cc(C(=O)NCc3ccccn3)ccc2n(C)c1=O | -6.14
O=C(c1ccccn1)N1CCc2nc(-c3cnccn3)nc(O)c2C1 | 0.487
O=C(Nc1ccc(CCN2CCOCC2)cc1)C1CCC1 | -9.95
O=C(NCCNc1ncccn1)C1CCCC1 | -22.9
COc1cccc(N2CCC(CNCc3cccc(C#N)c3)C2)c1 (stereo unspecified) | -15.3
CC(C)n1cc(CN2CCCN(C(=O)C(C)n3cncn3)CC2)cn1 (stereo unspecified) | -16.2
Cc1cnn(C2CCCN(C(=O)CCc3ccncc3)C2)c1 (stereo unspecified) | -10.7
CC(C)n1cc(CN2CCCN(C(=O)C3CCCN3C)CC2)cn1 (stereo unspecified) | -10
COCc1nc(C(=O)NS(=O)(=O)c2cc(C)ccc2C)cs1 | -4.04
CCN(CC1CCCO1)C(=O)Nc1cccc(Cl)c1OC (stereo unspecified) | -21.4
CC(=O)Nc1nc(C(=O)N2CCCC2c2ccc(Br)cc2)cs1 (stereo unspecified) | -18.4
Cc1ccc(C)n1-c1ccc(C(=O)NCCNc2ncccn2)cc1 | -1.25
CCOc1ccnc(N2CCN(C(=O)C(C)(C)C#N)CC2)n1 | -4.91
CC(C)c1nc(C2CCCN(C(=O)Cc3cccnc3)C2)no1 (stereo unspecified) | -8.97
COCC(C)N(C)C(=O)c1nc(S(C)(=O)=O)n2ccccc12 (stereo unspecified) | -11

SMILES | cytotoxicity at 10 µM [%]
O=C(Nc1nnc(C2CC2)s1)NC1CCN(Cc2ccccc2)C1 (stereo unspecified) | -10.7
Cn1cnc2c1CCN(Cc1cccc(OCC(N)=O)c1)C2 | -9.98
Cc1nc2cc(=O)[nH]n2c(C)c1CC(=O)Nc1ccc2ccccc2n1 | -4.15
Cc1ccccc1CNC(=O)Cc1c(C)nc2cc(=O)[nH]n2c1C | -2.35
N#Cc1ccccc1N1CCCN(C(=O)CCc2nccs2)CC1 | -2.12
Cc1ccc(NC2CCN(C(=O)c3cnc(C)s3)CC2)nn1 | 2.48
CCc1nc(C2CCCN2C(=O)c2c[nH]c(C)n2)no1 (stereo unspecified) | -0.674
Cn1nc2c(cc1=O)CN(Cc1nc(-c3cccs3)no1)CC2 | -2.82
CC(C)c1nc(C2CCCN2CCCc2nc3ccccc3o2)no1 (stereo unspecified) | -8.43
O=C(NCC(=O)N1CCc2ccccc2C1)c1ccoc1 | -4.59
Cc1noc(C)c1CNCC1CCCN1c1cccnn1 (stereo unspecified) | 3.3
Cc1ccc(NC(=O)C(C)N2CCCN(c3nccs3)CC2)c(C)c1 (stereo unspecified) | 2.72
O=S(=O)(C1CC1)N1C[C@@H]2COC[C@]2(COc2ccccn2)C1 | 5.57
Cn1cc(N2CC3(CCN(Cc4nccs4)CC3)OCC2=O)cn1 | 5.86
CS(=O)(=O)N[C@@H]1CN(Cc2ccncc2)C[C@@H]2CCCO[C@@H]21 | 13.1
CC(C)OCCCN(CC(=O)N1CCNCC1)C(=O)c1cccc(Cl)c1 | 10.3
O=C(NC1CCCC1)N1CC[C@H]2[C@H]1CCN2c1nncs1 | -7.73
CC(C)(C)c1n[nH]cc1CNCC1CCN(C2CC2)C1 (stereo unspecified) | 2.16
CCOC(=O)c1cnn(C2CCN(C(=O)CC3CCCC3)CC2)c1N | 0.969
